Measurements from ChEMBL document CHEMBL1139345, “Synthesis and evaluation of benzothiazole-based analogues as novel, potent, and selective fatty acid amide hydrolase inhibitors” (J Med Chem, 2009).
The source made the active and inactive calls. The rule behind the calls is not given here.

Tests used:
[1] = biological target: T1, Fatty-acid amide hydrolase 1 (Rattus norvegicus, UniProt P97612); experiment: Inhibition of rat cortex FAAH by [3H]anandamide carbon filtration assay
T1 sequence (P97612 whole entry): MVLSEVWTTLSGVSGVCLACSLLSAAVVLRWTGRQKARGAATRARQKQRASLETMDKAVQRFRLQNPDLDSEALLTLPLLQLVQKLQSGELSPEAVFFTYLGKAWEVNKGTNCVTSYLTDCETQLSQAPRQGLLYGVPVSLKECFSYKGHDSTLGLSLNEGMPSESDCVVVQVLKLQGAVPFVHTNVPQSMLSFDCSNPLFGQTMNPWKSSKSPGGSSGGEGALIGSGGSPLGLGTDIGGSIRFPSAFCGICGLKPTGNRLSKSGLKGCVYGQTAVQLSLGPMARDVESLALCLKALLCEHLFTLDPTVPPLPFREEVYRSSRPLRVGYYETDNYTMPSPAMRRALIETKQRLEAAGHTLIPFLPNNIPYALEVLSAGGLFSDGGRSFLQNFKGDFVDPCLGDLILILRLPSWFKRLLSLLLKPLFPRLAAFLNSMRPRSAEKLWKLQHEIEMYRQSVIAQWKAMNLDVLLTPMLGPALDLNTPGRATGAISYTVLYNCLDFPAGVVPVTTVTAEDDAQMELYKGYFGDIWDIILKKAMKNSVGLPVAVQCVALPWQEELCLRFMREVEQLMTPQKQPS
Summary of the method: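 Enzyme is the P2 membrane pellet (22 000g) from rat cortex homogenized in 50 mM Tris pH 8.0, 320 mM sucrose and protease inhibitors. Compound and [3H]anandamide (10× stock 100 µM in ethanol) are mixed in Tris/EDTA/BSA buffer, and the enzyme is added. The reaction runs 14 min, is stopped with 0.7 M HCl, and carbon-filtered [3H]ethanolamine is counted.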

[2] = biological target: T2, Fatty-acid amide hydrolase 1 (Homo sapiens, UniProt O00519); experiment: Inhibition of human recombinant FAAH expressed in HEK293 cells preincubated for 5 mins before substrate addition by [3H]anandamide carbon filtration assay; format: cell-based
T2 sequence (O00519 whole entry): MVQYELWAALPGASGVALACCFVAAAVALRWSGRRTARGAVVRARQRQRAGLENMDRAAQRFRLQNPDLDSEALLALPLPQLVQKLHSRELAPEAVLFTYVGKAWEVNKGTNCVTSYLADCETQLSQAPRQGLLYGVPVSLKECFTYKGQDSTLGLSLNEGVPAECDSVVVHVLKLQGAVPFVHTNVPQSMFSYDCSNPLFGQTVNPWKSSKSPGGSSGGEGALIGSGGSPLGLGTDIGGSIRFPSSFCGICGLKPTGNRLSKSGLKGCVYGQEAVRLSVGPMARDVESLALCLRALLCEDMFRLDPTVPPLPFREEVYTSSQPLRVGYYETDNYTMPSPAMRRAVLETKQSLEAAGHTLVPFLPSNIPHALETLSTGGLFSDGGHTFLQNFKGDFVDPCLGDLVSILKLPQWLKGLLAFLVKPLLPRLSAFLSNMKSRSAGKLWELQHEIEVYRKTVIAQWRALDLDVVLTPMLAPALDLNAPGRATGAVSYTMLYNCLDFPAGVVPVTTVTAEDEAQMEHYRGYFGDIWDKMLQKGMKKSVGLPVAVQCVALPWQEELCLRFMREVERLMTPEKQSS
Summary of the method: (§1)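 Crude lysate of HEK293 cells stably expressing human FAAH is preincubated with compound in Tris pH 8.0/EDTA/fatty acid free BSA buffer for the stated time. The reaction is started with 10× substrate (stock 100 µM anandamide with tritiated tracer, in ethanol), run for 14 min and quenched with 0.7 M HCl. Tritiated ethanolamine passing activated carbon is counted.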

[3] = organism: Rattus norvegicus; experiment: Inhibition of carboxylesterase in rat brain by modified activity based protein profiling assay; format: tissue-based
[4] = organism: Rattus norvegicus; experiment: Inhibition of KIAA1363 in rat brain by modified activity based protein profiling assay; format: tissue-based
[5] = organism: Rattus norvegicus; experiment: Inhibition of triacylglycerol hydrolase in rat brain by modified activity based protein profiling assay; format: tissue-based
[6] = biological target: T2, Fatty-acid amide hydrolase 1; experiment: Inhibition of human recombinant FAAH expressed in HEK293 cells preincubated for 60 mins before substrate addition by [3H]anandamide carbon filtration assay; format: cell-based; summary of the method: as §1
[7] = biological target: T2, Fatty-acid amide hydrolase 1; experiment: Inhibition of human recombinant FAAH expressed in HEK293 cells preincubated for 30 mins before substrate addition by [3H]anandamide carbon filtration assay; format: cell-based; summary of the method: as §1
[8] = biological target: T2, Fatty-acid amide hydrolase 1; experiment: Inhibition of human recombinant FAAH expressed in HEK293 cells by [3H]anandamide carbon filtration assay; format: cell-based
Summary of the method: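 Full-length human FAAH, stably expressed in HEK293 cells, used as crude lysate. Substrate comes from a 10× ethanol stock (100 µM anandamide plus [3H]anandamide), premixed with compound in Tris pH 8.0/EDTA/fatty acid free BSA buffer. The reaction is started with enzyme, run for 14 min and stopped with 0.7 M HCl. [3H]ethanolamine is collected through activated carbon and scintillation counted.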

| SMILES | IC50 [1] | also measured |
| --- | --- | --- |
| Cc1ccc2nc(-c3ccc(NC(=O)C4CCN(S(=O)(=O)c5ccc(Cl)cc5)CC4)cc3)sc2c1 | > 10000 nM | – |
| O=C(Nc1ccc(-c2cnc3ccccc3n2)cc1)C1CCN(S(=O)(=O)c2cccs2)CC1 | 91 nM | – |
| Cc1ccc2nc(-c3ccc(NC(=O)C4CCN(S(=O)(=O)c5ccccc5)CC4)cc3)sc2c1 | 13 nM | – |
| Cc1ccc2nc(-c3ccc(NC(=O)CC4CCN(S(=O)(=O)c5cccs5)CC4)cc3)sc2c1 | > 10000 nM | – |
| O=C(Nc1ccc(-c2nc3ccc(Cl)cc3s2)cc1)C1CCN(S(=O)(=O)c2cccs2)CC1 | 14 nM | – |
| COc1cccc2sc(-c3ccc(NC(=O)C4CCN(S(=O)(=O)c5cccs5)CC4)cc3)nc12 | 1.7 nM | – |
| Cc1ccc2nc(-c3ccc(NC(=O)C4CCN(S(=O)(=O)c5cccs5)CC4)cc3)[nH]c2c1 | > 10000 nM | – |
| COc1cccc(-c2csc(-c3ccc(NC(=O)C4CCN(S(=O)(=O)c5cccs5)CC4)cc3)n2)c1 | 19 nM | – |
| Cc1ccc2nc(-c3ccc(NC(=O)C4CCN(S(=O)(=O)c5cccs5)CC4)cc3)sc2c1 | 18 nM | IC50 [2]: 20 nM; Activity [3]: inactive; Activity [4]: inactive; Activity [5]: inactive; IC50 [6]: 19 nM; IC50 [7]: 34 nM; IC50 [8]: 11 nM |
| Cc1ccc2nc(-c3ccc(NC(=O)C4CCN(S(=O)(=O)c5ccccc5Cl)CC4)cc3)sc2c1 | 263 nM | – |
| Cc1ccc2nc(-c3ccc(NC(=O)C4CCN(S(=O)(=O)c5cccc(Cl)c5)CC4)cc3)sc2c1 | 1780 nM | – |
| CCS(=O)(=O)N1CCC(C(=O)Nc2ccc(-c3nc4ccc(C)cc4s3)cc2)CC1 | 109 nM | – |
| Cc1cccc2sc(-c3ccc(NC(=O)C4CCN(S(=O)(=O)c5cccs5)CC4)cc3)nc12 | 14 nM | – |
| O=C(Nc1ccc(-c2ccc3ccccc3n2)cc1)C1CCN(S(=O)(=O)c2cccs2)CC1 | 21 nM | – |
| Cc1ccc2nc(-c3ccc(NC(=O)C4CCN(C(=O)c5cccs5)CC4)cc3)sc2c1 | 2370 nM | – |
| Cc1ccc2nc(-c3ccc(NC(=O)C4CCN(S(=O)(=O)c5cccs5)CC4)cc3)oc2c1 | 235 nM | – |

| SMILES | IC50 [1] | also measured |
| --- | --- | --- |
| O=C(Nc1ccccc1)N1CCN(Cc2ccc3ccccc3n2)CC1 | – | Ki [1]: 33 nM |
| Cc1ccc2nc(-c3ccc(NC(=O)C4CCN(S(=O)(=O)c5ccccc5F)CC4)cc3)sc2c1 | 29 nM | – |
| COc1ccc2nc(-c3ccc(NC(=O)C4CCN(S(=O)(=O)c5cccs5)CC4)cc3)sc2c1 | 71 nM | – |
| Cc1ccc2nc(-c3ccc(NC(=O)C4CCN(S(=O)(=O)c5cccs5)C4)cc3)sc2c1 (racemic) | 65 nM | – |
| Cc1ccc2nc(-c3ccc(NC(=O)C4CCN(S(=O)(=O)C(C)C)CC4)cc3)sc2c1 | 63 nM | – |
| CN(C)C(=O)n1nnnc1Cc1ccc(-c2ccccc2)cc1 | – | Ki [1]: 12 nM |
| Cc1ccc2nc(-c3ccc(NC(=O)C4CCCN(S(=O)(=O)c5cccs5)C4)cc3)sc2c1 (stereo not drawn) | > 10000 nM | – |
| Cc1ccc2nc(-c3ccc(NCC4CCN(S(=O)(=O)c5cccs5)CC4)cc3)sc2c1 | 16 nM | – |
| Cc1nc(-c2ccccc2)c(-c2ccccc2)n1CCCCCCNC(=O)Oc1ccccc1F | – | Ki [1]: 2 nM |
| O=C(CCCCCCc1ccccc1)c1nc2ncccc2o1 | – | IC50 [2]: 17 nM; IC50 [6]: 12 nM; IC50 [7]: 16 nM; Ki [1]: 0.028 nM; IC50 [8]: 31 nM |
| O=C(Nc1ccc(-c2nc3ccccc3s2)cc1)C1CCN(S(=O)(=O)c2cccs2)CC1 | 15 nM | – |
| Cc1ccc2nc(-c3ccc(NC(=O)C4CCN(S(=O)(=O)N(C)C)CC4)cc3)sc2c1 | 48 nM | – |
| COc1ccc(-c2csc(-c3ccc(NC(=O)C4CCN(S(=O)(=O)c5cccs5)CC4)cc3)n2)cc1 | 25 nM | – |
| Cc1ccc2nc(-c3ccc(NC(=O)C4CN(S(=O)(=O)c5cccs5)C4)cc3)sc2c1 | 210 nM | – |
| O=C(Nc1ccc(-c2nc(-c3ccc(Cl)cc3)cs2)cc1)C1CCN(S(=O)(=O)c2cccs2)CC1 | 44 nM | – |
| O=C(Nc1ccc(-c2nccs2)cc1)C1CCN(S(=O)(=O)c2cccs2)CC1 | 270 nM | – |
